Compound activity from PubChem BioAssay.
Rows were chosen to be rich in hits. Some 3.4% of all compounds tested hit in one or more screens of this group.
TMEM16A act = mouse TMEM16A channel activation, primary screen | HEK293 TMEM16A/YFP-H148Q/I152L, iodide quench fluorescence; hits give low values | AID 623877 | B-score at 10 µM | hit rate 0.3% among 340,000;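 active = fluorescence-ratio B-score plate-corrected deviation score at least 3 library SD below zero, with starting fluorescence score within 5 deviations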;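 note: channel opened by trigger with iodide after compound preincubation; score built on the fluorescence ratio of max minus min over baseline; more negative score means more quench and so TMEM16A activation or potentiation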
MC4R ag barr = agonists of human melanocortin 4 receptor (MC4R) beta-arrestin | P32245 | U2OS MC4R beta-arrestin complementation, luminescence; percent of melanotan II response, DMSO zero | hit rate 0.98% among 360,000 | activation, % at 8.9 µM | AID 540308;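 active = activation above a per-plate cutoff, the mean activation of sample wells on that plate plus 3 SD, cut at about 8% in these data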
TMEM16A inh = blocks the mouse calcium-activated chloride channel TMEM16A. HEK293 TMEM16A/YFP iodide influx fluorescence, ionomycin. normalized B-score (activity score, 25-100; higher = stronger inhibition) at 10 µM. Q8BHY3. hit rate 1.2% among 310,000;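 active = ratio plate-corrected score three or more library SD toward inhibition, starting fluorescence score within five deviations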;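 note: score derived from kinetic fluorescence span divided by baseline fluorescence per well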
MC4R antag cAMP = blocks human MC4R cAMP signaling | MC4R-expressing cells, MTII-stimulated cAMP, LANCE TR-FRET | inhibition, % at 6.5 µM | hit rate 0.48% among 360,000 | AID 540295;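 active = inhibition above its plate's cutoff, the mean of tested wells on that plate plus 3 SD, cut at about 29% in these data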;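 note: 0% = Melanotan II alone and 100% = Melanotan II plus saturating MCL0020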
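material = U2OS cells stably expressing human melanocortin 4 receptor (MC4R) | also added = Melanotan II challenge | dosing = single nominal compound dose of 6.5 µM | detection = TR-FRET with Eu-cAMP and labeled anti-cAMP, 671 nm | replication = singlicate | timing = compound 30 min, challenge 1 h, detection 1 h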
m5-HT2A agonist = activates the mouse 5-HT2A serotonin receptor; CHO-K1 mHTR2A beta-arrestin complementation, luminescence; percent of 30 µM serotonin response; activation, % at 7.6 µM; hit rate 0.66% among 360,000; AID 624169;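 active = activation above a run cutoff, the mean activation of all tested compounds plus 3 SD, cut at about 14% in these data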;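 note: 0% = plate median of compound wells and 100% = 30 µM serotonin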
beta cell repl = MIN6 beta-cell proliferation induction; MIN6 cells proliferation, ATPlite luminescence, 48 h; cells starved in 0.2% serum; 100% = growth in 10% serum; proliferation, % at 10 µM; hit rate 0.29% among 330,000;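 active = compounds whose signal lies at least 3.5 SD above the mean of all wells on their plate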;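 note: 0% = DMSO-treated cells in low-serum medium and 100% = 10% serum control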
TMEM16A reconf = reconfirmed blocker of mouse TMEM16A calcium-activated chloride channel. hit rate 39% among 2,300. inhibition, % at 10 µM. shares compounds with TMEM16A inh. AID 652189. HEK293 TMEM16A/YFP-H148Q, iodide quench fluorescence; ionomycin added to raise cell calcium;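 active = mean duplicate percent inhibition, scaled so buffer wells are 0 and the reference blocker 100, over three buffer SD above buffer mean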
TMEM16A Ca cntr = calcium mobilization counter-screen hit for TMEM16A inhibitor series | shares compounds with TMEM16A inh | TMEM16A/YFP HEK293, Fluo4 calcium mobilization | hit rate 2% among 2,300 | calcium response (% of ionomycin), % at 10 µM;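 active = duplicate-averaged calcium signal over 20% of the ionomycin maximum, relative to buffer baseline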;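 note: each well's signal is peak minus trough fluorescence divided by its pre-addition baseline; 0% = buffer wells and 100% = ionomycin wells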
YFP-HEK293 quench = acts in parental YFP-HEK293 cells lacking TMEM16A, counter-screen; 2,300 tested, under 10 active; iodide YFP quench, ionomycin; AID 652233; shares compounds with TMEM16A inh; YFP ratio F(max-min)/F0 at 10 µM;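 active = yellow fluorescent protein signal ratio exceeding the buffer control mean by over 5 SD of those controls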;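 note: ratio is mean of duplicate wells from kinetic YFP trace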
ClC-1 inh = rat ClC-1 inhibition, TMEM16A specificity screen; shares compounds with TMEM16A inh; CHO ClC-1-YFP, iodide influx fluorescence quench; iodide control reads 0, buffer control 100; ratio percent, % at 10 µM; 2,300 tested, under 10 active; AID 652236;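 active = duplicate-mean ratio percent above the mean of iodide-only control wells, which defines zero, plus 5 of their SD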;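 note: higher percent means stronger block of ClC-1 iodide influx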
* hit, by the source's call; i = inactive; / = no result given.

SMILES	TMEM16A act	MC4R ag barr	TMEM16A inh	MC4R antag cAMP	m5-HT2A agonist	beta cell repl	TMEM16A reconf	TMEM16A Ca cntr	YFP-HEK293 quench	ClC-1 inh
CCN(CC)C(=O)c1cc(-c2ccccc2OC)on1	i	0	100*	16	2	2	i	i	-1.1	-16
CCN(C(=O)COC(=O)c1cnc(C)cn1)C1CCS(=O)(=O)C1 (centres undefined)	i	2	i	2	5	-2	/	/	/	/
O=C(CNC(=O)c1ccc(Cl)cc1Cl)OCC(=O)N1CCCC1	i	-1	/	22	5	0	/	/	/	/
COc1ccc(-c2csc3nc(-c4cccnc4)nc(Cl)c23)cc1OC	i	1	25*	0	12	-6	i	i	-1.2	-19
NC(=O)c1ccsc1NC(=O)COC(=O)Cc1cccc2ccccc12	i	0	25*	5	7	-7	45%*	i	-0.72	-12
CCCCOC(=O)Nc1nnc(COc2ccccc2)s1	i	-1	25*	0	-2	1	i	i	-0.82	-16
COc1cccc2sc(N(CCN(C)C)C(=O)/C=C/c3cccs3)nc12	i	7	i	7	-4	-7	/	/	/	/
CC(C)(C)c1cc[n+](C2=C([O-])c3ccccc3C(=O)/C2=N\S(=O)(=O)c2cccs2)cc1	i	-2	i	-13	-2	-4	/	/	/	/
Cc1ccc(S(C)(=O)=O)cc1C(=O)OCC(=O)N(Cc1ccccc1)Cc1ccccc1	i	0	/	3	-4	0	/	/	/	/
CC1CC(C)CN(Cc2nc3c(c(=O)n(C)c(=O)n3C)n2CCN2CCOCC2)C1 (centres undefined)	i	1	100*	10	0	-3	i	i	-1.2	-4
Cc1nc(SCc2nc3ccc(Br)cc3[nH]2)c2oc3ccccc3c2n1	i	-2	/	0	-3	-5	/	/	/	/
CCc1nnc2sc(-c3ccc(NC(=O)CSc4ccc(Cl)cc4)cc3)nn12	i	0	i	-4	6	-3	i	i	-1.1	0
Cc1ccsc1C(=O)NCCc1nnc2ccccn12	i	-1	i	0	2	3	/	/	/	/
CC(C)Cn1c(N)c(C(=O)CSc2ncccn2)c(=O)n(C)c1=O	i	-3	i	-9	2	-2	/	/	/	/
O=C(CN1CCN(c2ncccn2)CC1)NCc1ccc2c(c1)OCO2	i	-3	i	6	10	-1	/	/	/	/
CO/N=C/C(C#N)c1ncc(C(F)(F)F)cc1Cl (centres undefined)	i	-2	25*	8	7	-3	16%*	i	-0.84	-8
Cc1ccc(C2=NS(=O)(=O)N(C)C(C(=O)Nc3ccc4c(c3)OCO4)=C2)cc1	i	2	25*	9	5	-5	i	i	-0.98	-26
COc1ccc(N2CCN(S(=O)(=O)c3cccc(C(F)(F)F)c3)CC2)cc1	i	1	i	5	-4	-4	/	/	/	/
COc1ccc(CN(C)C(=O)c2ccc(COc3ccccc3)cc2)c(OC)c1	i	0	25*	-2	-6	-4	i	i	-1.1	-5
Nc1c(C(=O)NCCN2CCOCC2)c2nc3ccccc3nc2n1-c1cccc(F)c1	i	0	i	3	-1	-2	/	/	/	/
Cc1ccc(S(=O)(=O)CC2CSc3nc4ccccc4n32)cc1 (centres undefined)	i	-2	25*	-3	0	-5	36%*	i	-1.1	-20
COCCn1c(-c2ccc(Br)cc2)csc1=Nc1cccnc1	i	1	25*	10	-7	-5	34%*	i	-1	-20
CC1CCN(CC(O)Cn2c3ccccc3c3ccccc32)CC1 (centres undefined)	i	3	i	-1	-3	2	/	/	/	/
Clc1ccc(-c2csc(=Nc3cccnc3)n2CCCn2ccnc2)cc1Cl	i	5	i	3	-7	0	/	/	/	/
O=C(Nc1ccc2c(c1)C(=O)N(CC1CCCO1)C2=O)c1cccc(Br)c1 (centres undefined)	i	1	100*	12	-1	-4	24%*	i	-0.99	-8
SMILES	TMEM16A act	MC4R ag barr	TMEM16A inh	MC4R antag cAMP	m5-HT2A agonist	beta cell repl	TMEM16A reconf	TMEM16A Ca cntr	YFP-HEK293 quench	ClC-1 inh
O=c1[nH]c(=O)n(Cc2ccco2)c2c1C(C(F)(F)F)(C(F)(F)F)N=C(CCc1ccccc1)N2	i	0	i	3	3	-5	/	/	/	/
NC(=S)NN=C1CCCCCCCCC1	i	1	/	18	3	/	/	/	/	/
COc1ccc(/C=N/NC(=O)c2ccoc2C)cc1COc1c(C)cccc1C	i	-1	i	7	-2	-3	i	i	-1.2	-18
Cc1cc(C)c(S(=O)(=O)N2CCCc3ccccc32)c(C)c1	i	1	25*	-2	1	-5	32%*	i	-1.2	-10
C[C@@H]1CCCCO[C@H](CN(C)C(=O)Nc2ccc3c(c2)OCO3)[C@H](C)CN([C@@H](C)CO)C(=O)c2cc(NS(=O)(=O)c3ccc(Cl)cc3)ccc2O1	/	0	/	15	-2	/	/	/	/	/
CCN(C(=S)NCc1ccccc1)c1ccccc1	i	-3	i	2	-2	0	/	/	/	/
O=C(c1cc(COc2ccc3ncccc3c2)on1)N1CCCC1	i	1	25*	-2	12	-6	26%*	i	-1.1	-26
Cn1c(=O)n(C)c2cc(S(=O)(=O)Nc3cc(Cl)ccc3O)ccc21	i	3	i	-4	6	-3	i	i	-1.2	-9
Nc1ccc(CCS(N)(=O)=O)cc1	i	-2	25*	19	0	-2	i	i	-0.89	-2
CCOC(=O)C(C)(C)N(Cc1cccc(C)c1)S(=O)(=O)c1cccc([N+](=O)[O-])c1	i	0	i	5	-3	-5	/	/	/	/
